System: not listed separately
Assay: Inhibition of wild type Human immunodeficiency virus protease expressed in Escherichia coli using ArgGlu(EDANS)SerGlnAsnTyrProIleValGlnLys(DABCYL)Arg as substrate preincubated with compound for 0.5 to 1 min measured by fluorometric analysis at pH 6.5
Details: not given

Row | Structure (SMILES) | Ki [nM]
1 | CC(C)CN(C[C@@H](O)[C@H](Cc1ccccc1)NC(=O)O[C@H]1CO[C@H]2OCC[C@H]21)S(=O)(=O)c1ccc(N)cc1 | < 0.1
2 | CC(C)CN(C[C@@H](O)[C@H](Cc1ccccc1)NC(=O)O[C@H]1CO[C@H]2OCC[C@H]21)S(=O)(=O)c1ccc2c(c1)CCN2 | 0.12

System: not listed separately
Assay: Inhibition of Human immunodeficiency virus protease M8 mutant expressed in Escherichia coli using ArgGlu(EDANS)SerGlnAsnTyrProIleValGlnLys(DABCYL)Arg as substrate preincubated with compound for 0.5 to 1 min measured by fluorometric analysis at pH 6.5
Details: not given

Row | Structure (SMILES) | Ki [nM]
3 | CC(C)CN(C[C@@H](O)[C@H](Cc1ccccc1)NC(=O)O[C@H]1CO[C@H]2OCC[C@H]21)S(=O)(=O)c1ccc(N)cc1 | 0.25
4 | CC(C)CN(C[C@@H](O)[C@H](Cc1ccccc1)NC(=O)O[C@H]1CO[C@H]2OCC[C@H]21)S(=O)(=O)c1ccc2c(c1)CCN2 | 0.63

System: not listed separately
Assay: Inhibition of Human immunodeficiency virus protease M9 mutant expressed in Escherichia coli using ArgGlu(EDANS)SerGlnAsnTyrProIleValGlnLys(DABCYL)Arg as substrate preincubated with compound for 0.5 to 1 min measured by fluorometric analysis at pH 6.5
Details: not given

Row | Structure (SMILES) | Ki [nM]
5 | CC(C)CN(C[C@@H](O)[C@H](Cc1ccccc1)NC(=O)O[C@H]1CO[C@H]2OCC[C@H]21)S(=O)(=O)c1ccc(N)cc1 | < 0.3
6 | CC(C)CN(C[C@@H](O)[C@H](Cc1ccccc1)NC(=O)O[C@H]1CO[C@H]2OCC[C@H]21)S(=O)(=O)c1ccc2c(c1)CCN2 | 1.5

System: not listed separately
Assay: Inhibition of Human immunodeficiency virus protease M10 mutant expressed in Escherichia coli using ArgGlu(EDANS)SerGlnAsnTyrProIleValGlnLys(DABCYL)Arg as substrate preincubated with compound for 0.5 to 1 min measured by fluorometric analysis at pH 6.5
Details: not given

Row | Structure (SMILES) | Ki [nM]
7 | CC(C)CN(C[C@@H](O)[C@H](Cc1ccccc1)NC(=O)O[C@H]1CO[C@H]2OCC[C@H]21)S(=O)(=O)c1ccc(N)cc1 | 1
8 | CC(C)CN(C[C@@H](O)[C@H](Cc1ccccc1)NC(=O)O[C@H]1CO[C@H]2OCC[C@H]21)S(=O)(=O)c1ccc2c(c1)CCN2 | 10

System: Human immunodeficiency virus 1
Assay: Antiviral activity against Human immunodeficiency virus 1 HXB2 expressing wild type protease infected in human MT4 cells after 5 days by MTT assay
Type: functional, organism-based
Details: Human immunodeficiency virus 1, HXB2, MT4, 120 h

Row | Structure (SMILES) | IC50 [nM]
9 | CC(C)CN(C[C@@H](O)[C@H](Cc1ccccc1)NC(=O)O[C@H]1CO[C@H]2OCC[C@H]21)S(=O)(=O)c1ccc(N)cc1 | 3
10 | CC(C)CN(C[C@@H](O)[C@H](Cc1ccccc1)NC(=O)O[C@H]1CO[C@H]2OCC[C@H]21)S(=O)(=O)c1ccc2c(c1)CCN2 | 3.9

System: Human immunodeficiency virus 1
Assay: Antiviral activity against Human immunodeficiency virus 1 HXB2 expressing protease M8 mutant infected in human MT4 cells after 5 days by MTT assay
Type: functional, organism-based
Details: Human immunodeficiency virus 1, HXB2, MT4, 120 h

Row | Structure (SMILES) | IC50 [nM]
11 | CC(C)CN(C[C@@H](O)[C@H](Cc1ccccc1)NC(=O)O[C@H]1CO[C@H]2OCC[C@H]21)S(=O)(=O)c1ccc(N)cc1 | 16
12 | CC(C)CN(C[C@@H](O)[C@H](Cc1ccccc1)NC(=O)O[C@H]1CO[C@H]2OCC[C@H]21)S(=O)(=O)c1ccc2c(c1)CCN2 | 107

System: Human immunodeficiency virus 1
Assay: Antiviral activity against Human immunodeficiency virus 1 HXB2 expressing protease M9 mutant infected in human MT4 cells after 5 days by MTT assay
Type: functional, organism-based
Details: Human immunodeficiency virus 1, HXB2, MT4, 120 h

Row | Structure (SMILES) | IC50 [nM]
13 | CC(C)CN(C[C@@H](O)[C@H](Cc1ccccc1)NC(=O)O[C@H]1CO[C@H]2OCC[C@H]21)S(=O)(=O)c1ccc(N)cc1 | 25
14 | CC(C)CN(C[C@@H](O)[C@H](Cc1ccccc1)NC(=O)O[C@H]1CO[C@H]2OCC[C@H]21)S(=O)(=O)c1ccc2c(c1)CCN2 | 190

System: Human immunodeficiency virus 1
Assay: Antiviral activity against Human immunodeficiency virus 1 HXB2 expressing protease M10 mutant infected in human MT4 cells after 5 days by MTT assay
Type: functional, organism-based
Details: Human immunodeficiency virus 1, HXB2, MT4, 120 h

Row | Structure (SMILES) | IC50 [nM]
15 | CC(C)CN(C[C@@H](O)[C@H](Cc1ccccc1)NC(=O)O[C@H]1CO[C@H]2OCC[C@H]21)S(=O)(=O)c1ccc(N)cc1 | 130
16 | CC(C)CN(C[C@@H](O)[C@H](Cc1ccccc1)NC(=O)O[C@H]1CO[C@H]2OCC[C@H]21)S(=O)(=O)c1ccc2c(c1)CCN2 | 1700

System: Human immunodeficiency virus 1
Assay: Antiviral activity against Human immunodeficiency virus 1 HXB2 expressing protease M3 mutant infected in human MT4 cells after 5 days by MTT assay
Type: functional, organism-based
Details: Human immunodeficiency virus 1, HXB2, MT4, 120 h
Outline: (§1)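 MT-4 cells (AIDS Research and Reference Reagent Program) exposed to 50% tissue culture infective doses (TCID₅₀) of virus with various concentrations of test compound for 5 days. MTT solution then added and absorbance measured. Mutant strains carry 10–17 resistance mutations with phenotypic resistance to marketed PIs; all include I84V except M7. IC₅₀ reported.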

Row | Structure (SMILES) | IC50 [nM]
17 | CC(C)CN(C[C@@H](O)[C@H](Cc1ccccc1)NC(=O)O[C@H]1CO[C@H]2OCC[C@H]21)S(=O)(=O)c1ccc(N)cc1 | 11
18 | CC(C)CN(C[C@@H](O)[C@H](Cc1ccccc1)NC(=O)O[C@H]1CO[C@H]2OCC[C@H]21)S(=O)(=O)c1ccc2c(c1)CCN2 | 80

System: Human immunodeficiency virus 1
Assay: Antiviral activity against Human immunodeficiency virus 1 HXB2 expressing protease M4 mutant infected in human MT4 cells after 5 days by MTT assay
Type: functional, organism-based
Details: Human immunodeficiency virus 1, HXB2, MT4, 120 h
Outline: as §1

Row | Structure (SMILES) | IC50 [nM]
19 | CC(C)CN(C[C@@H](O)[C@H](Cc1ccccc1)NC(=O)O[C@H]1CO[C@H]2OCC[C@H]21)S(=O)(=O)c1ccc(N)cc1 | 30
20 | CC(C)CN(C[C@@H](O)[C@H](Cc1ccccc1)NC(=O)O[C@H]1CO[C@H]2OCC[C@H]21)S(=O)(=O)c1ccc2c(c1)CCN2 | 175

System: Human immunodeficiency virus 1
Assay: Antiviral activity against Human immunodeficiency virus 1 HXB2 expressing protease M5 mutant infected in human MT4 cells after 5 days by MTT assay
Type: functional, organism-based
Details: Human immunodeficiency virus 1, HXB2, MT4, 120 h
Outline: as §1

Row | Structure (SMILES) | IC50 [nM]
21 | CC(C)CN(C[C@@H](O)[C@H](Cc1ccccc1)NC(=O)O[C@H]1CO[C@H]2OCC[C@H]21)S(=O)(=O)c1ccc(N)cc1 | 22
22 | CC(C)CN(C[C@@H](O)[C@H](Cc1ccccc1)NC(=O)O[C@H]1CO[C@H]2OCC[C@H]21)S(=O)(=O)c1ccc2c(c1)CCN2 | 120

System: Human immunodeficiency virus 1
Assay: Antiviral activity against Human immunodeficiency virus 1 HXB2 expressing protease M6 mutant infected in human MT4 cells after 5 days by MTT assay
Type: functional, organism-based
Details: Human immunodeficiency virus 1, HXB2, MT4, 120 h
Outline: as §1

Row | Structure (SMILES) | IC50 [nM]
23 | CC(C)CN(C[C@@H](O)[C@H](Cc1ccccc1)NC(=O)O[C@H]1CO[C@H]2OCC[C@H]21)S(=O)(=O)c1ccc(N)cc1 | 10
24 | CC(C)CN(C[C@@H](O)[C@H](Cc1ccccc1)NC(=O)O[C@H]1CO[C@H]2OCC[C@H]21)S(=O)(=O)c1ccc2c(c1)CCN2 | 30

System: Human immunodeficiency virus 1
Assay: Antiviral activity against Human immunodeficiency virus 1 HXB2 expressing protease M7 mutant infected in human MT4 cells after 5 days by MTT assay
Type: functional, organism-based
Details: Human immunodeficiency virus 1, HXB2, MT4, 120 h
Outline: as §1

Row | Structure (SMILES) | IC50 [nM]
25 | CC(C)CN(C[C@@H](O)[C@H](Cc1ccccc1)NC(=O)O[C@H]1CO[C@H]2OCC[C@H]21)S(=O)(=O)c1ccc(N)cc1 | 3.2
26 | CC(C)CN(C[C@@H](O)[C@H](Cc1ccccc1)NC(=O)O[C@H]1CO[C@H]2OCC[C@H]21)S(=O)(=O)c1ccc2c(c1)CCN2 | 7.5

Reference: ChEMBL document CHEMBL2057112, “Enamino-oxindole HIV protease inhibitors” (Bioorg Med Chem Lett, 2012)
